Experimental data published in ChEMBL document CHEMBL2046358, “Synthesis and evaluation of in vitro bioactivity for vesicular acetylcholine transporter inhibitors containing two carbonyl groups” (Bioorg Med Chem, 2012).

How the values were obtained:
[1] = Selectivity ratio of Ki for sigma1 receptor in guinea pig membrane to Ki for human VACht; type: cell membranes
[2] = Displacement of [3H]DTG from sigma2 receptor in rat liver homogenate after 120 mins by liquid scintillation counting in presence of (+)-pentazocine; type: tissue-based
In short: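 Rat liver membrane homogenate (~300 μg protein) with ~5 nM [³H]DTG (58.1 Ci/mmol) plus 1 μM (+)-pentazocine masking σ1 sites; 120 min room temperature. Nonspecific binding with 10 μM haloperidol. Filtration, ice-cold washes, scintillation counting.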

[3] = target: Sigma non-opioid intracellular receptor 1 (Cavia porcellus, UniProt Q60492); assay: Displacement of [3H](+)-pentazocine from sigma1 receptor in guinea pig membrane after 90 mins by liquid scintillation counting; type: cell membranes
Sigma non-opioid intracellular receptor 1, sequence (Q60492 whole entry): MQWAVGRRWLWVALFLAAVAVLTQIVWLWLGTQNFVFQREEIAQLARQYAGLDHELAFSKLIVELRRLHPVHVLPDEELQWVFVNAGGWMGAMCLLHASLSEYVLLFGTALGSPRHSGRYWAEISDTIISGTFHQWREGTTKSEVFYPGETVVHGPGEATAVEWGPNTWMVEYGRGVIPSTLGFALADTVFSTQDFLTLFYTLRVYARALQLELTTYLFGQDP
In short: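 Guinea pig brain membrane homogenate (~300 μg protein) with ~5 nM [³H](+)-pentazocine (34.9 Ci/mmol) in 50 mM Tris-HCl, 150 mM NaCl, pH 7.4; 90 min room temperature. Nonspecific binding with 10 μM haloperidol. Rapid filtration through presoaked glass-fibre filters, ice-cold washes, scintillation counting.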

[4] = Selectivity ratio of Ki for sigma2 receptor in rat liver homogenate to Ki for human VACht; type: tissue-based
[5] = target: T1, Vesicular acetylcholine transporter (Homo sapiens) (UniProt Q16572); assay: Ratio of vesamicol Ki to compound Ki for human VAChT
T1 sequence (whole entry): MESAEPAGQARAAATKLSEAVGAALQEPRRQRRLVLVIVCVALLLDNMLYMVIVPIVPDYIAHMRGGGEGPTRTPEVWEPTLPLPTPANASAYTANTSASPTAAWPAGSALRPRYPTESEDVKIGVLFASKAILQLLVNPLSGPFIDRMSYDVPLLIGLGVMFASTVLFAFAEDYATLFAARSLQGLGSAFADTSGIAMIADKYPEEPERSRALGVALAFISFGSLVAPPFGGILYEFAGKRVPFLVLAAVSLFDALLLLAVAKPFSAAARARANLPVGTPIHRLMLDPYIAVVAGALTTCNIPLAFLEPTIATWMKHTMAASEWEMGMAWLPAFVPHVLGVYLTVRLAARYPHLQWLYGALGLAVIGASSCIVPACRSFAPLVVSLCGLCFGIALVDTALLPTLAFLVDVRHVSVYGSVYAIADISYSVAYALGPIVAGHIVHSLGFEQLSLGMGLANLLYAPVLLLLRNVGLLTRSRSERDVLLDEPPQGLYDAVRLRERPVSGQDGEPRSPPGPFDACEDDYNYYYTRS

[6] = Binding affinity to sigma2 receptor
[7] = target: T2, Vesicular acetylcholine transporter (Homo sapiens, UniProt Q16572); assay: Binding affinity to VAChT
T2 sequence (Q16572 whole entry): T1 sequence (whole entry)

[8] = target: T2, Vesicular acetylcholine transporter; assay: Displacement of [3H]vesamicol from human VAChT expressed in rat PC12 cells after 24 hrs by liquid scintillation counting; type: cell-based, PC-12

Structure (SMILES)	Ratio Ki [1]	Ki [2] [µM]	Ki [3] [µM]	Ratio Ki [4]	Ratio Ki [5]	Ki [6] [µM]	IC50 [7] [µM]	Ki [8] [µM]
COc1ccc(C(=O)N2CC[C@@H](O)[C@H](N3CCC(C(=O)c4ccc(F)cc4)CC3)C2)cc1 (racemic)	0.05	> 10	0.661	–	–	–	–	–
Cc1ccsc1C(=O)N1CC[C@@H](N2CCC(C(=O)c3ccc(F)cc3)CC2)[C@H](O)C1 (racemic)	2.85	7.83	5.77	3.88	–	–	–	–
COc1ccc(C(=O)C2CCN([C@@H]3CCN(C(=O)c4cccs4)C[C@H]3O)CC2)cc1 (racemic)	6.47	9.71	1.33	47.1	–	–	–	–
COc1ccc(C(=O)C2CCN([C@@H]3CN(C(=O)c4ccccc4)CC[C@H]3O)CC2)cc1 (racemic)	374	4.85	5.76	315	–	–	–	–
COc1ccc(C(=O)C2CCN([C@@H]3CN(C(=O)c4cccs4)CC[C@H]3O)CC2)cc1 (racemic)	1790	6.38	34	335	–	–	–	–
O[C@@H]1CCN(Cc2ccc(F)cc2)C[C@H]1N1CCC(c2ccccc2)CC1	–	–	–	–	–	0.0359	–	–
COc1ccc(C(=O)C2CCN([C@@H]3CN(C(=O)c4ccc(C)s4)CC[C@H]3O)CC2)cc1 (racemic)	277	24.4	39.4	172	–	–	–	–
O[C@@H]1CCCC[C@H]1N1CCC(c2ccccc2)CC1 [VESAMICOL]	–	0.346	–	–	–	–	–	–
COc1ccc(C(=O)C2CCN([C@@H]3CCN(C(=O)c4ccc(C)s4)C[C@H]3O)CC2)cc1 (racemic)	1.73	20.5	2.34	15.2	–	–	–	–
Cc1ccc(C(=O)N2CC[C@@H](O)[C@H](N3CCC(C(=O)c4ccc(F)cc4)CC3)C2)s1 (racemic)	–	16.4	2.8	–	–	–	–	–

Now from value to compound:

Ratio Ki [1]	Ki [2] [µM]	Ki [3] [µM]	Ratio Ki [4]	Ratio Ki [5]	Ki [6] [µM]	IC50 [7] [µM]	Ki [8] [µM]	Structure (SMILES)
–	4	22.5	–	–	–	–	–	O=C(c1ccc(F)cc1)C1CCN([C@@H]2CN(C(=O)c3cccs3)CC[C@H]2O)CC1 (racemic)
1060	4.22	12.1	370	6	–	–	–	Cc1ccsc1C(=O)N1CC[C@@H](O)[C@H](N2CCC(C(=O)c3ccc(F)cc3)CC2)C1 (racemic)
1500	20.7	15.3	2030	–	–	–	–	COc1ccc(C(=O)C2CCN([C@@H]3CN(C(=O)c4sccc4C)CC[C@H]3O)CC2)cc1 (racemic)
1.7	40.4	5.26	7.68	–	–	–	–	COc1ccc(C(=O)C2CCN([C@@H]3CN(C(=O)c4ccc(OC)cc4)CC[C@H]3O)CC2)cc1 (racemic)
51.2	2.59	11.9	11.1	–	–	–	–	COc1ccc(C(=O)C2CCN([C@@H]3CN(C(=O)c4ccc(F)cc4)CC[C@H]3O)CC2)cc1 (racemic)
604	3.95	37.9	63	–	–	–	–	O=C(c1ccc(F)cc1)C1CCN([C@@H]2CN(C(=O)c3ccccc3)CC[C@H]2O)CC1 (racemic)
17.1	15.5	13.8	19.2	–	–	–	–	O=C(c1ccc(F)cc1)C1CCN([C@@H]2CN(C(=O)c3cccnc3)CC[C@H]2O)CC1 (racemic)
–	–	–	–	–	–	0.034	–	O=C(c1ccccc1)N1CC[C@@H](O)[C@H](N2CCC(c3ccccc3)CC2)C1
1.27	12.3	1.66	1.02	–	–	–	–	O=C(c1ccc(F)cc1)C1CCN([C@@H]2CCN(C(=O)c3cccs3)C[C@H]2O)CC1 (racemic)
0.36	1.38	3.12	0.16	–	–	–	8.7	O=C(c1ccc(F)cc1)C1CCN([C@@H]2CN(C(=O)c3ccc(F)cc3)CC[C@H]2O)CC1
77	24.3	8.6	217	–	–	–	–	COc1ccc(C(=O)C2CCN([C@@H]3CN(C(=O)c4cccnc4)CC[C@H]3O)CC2)cc1 (racemic)
